Measurements published in ChEMBL document CHEMBL4665829, “Synthesis, Structure-Activity Relationship, and Antimalarial Efficacy of 6-Chloro-2-arylvinylquinolines” (J Med Chem, 2020).
Activity calls are given as the source filed them. The rule behind the calls is not given here.

What was measured:
[1] = Drug level in mouse liver microsomes treated with N1-(6-chloro-2-(4-fluorostyryl)quinolin-4-yl)-N2,N2-dimethylethane-1,2-diamine measured up to 60 mins by LC-MS analysis; type: ADME, Microsome; details: 1 h
Procedure, shortened: (§1)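 Microsomal incubations: mouse liver microsomes at 0.5 mg/mL, 1 μM compound, pH 7.4 phosphate, 37 °C, NADPH-regenerating system. The metabolite mixture was analysed by LC–MS after 15, 30 and 60 min.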

HepG2 = assay: Cytotoxicity against human HepG2 cells assessed as reduction in cell viability after 48 hrs by MTS assay; type: cell-based; details: HepG2, 48 h
Procedure, shortened: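 HepG2 cells were seeded at 2250 per well and grown 24 h at 37 °C, 5% CO₂. Serial dilutions starting at 25 μM were added for a further 48 h. MTS was then added for 3 h at 37 °C and absorbance read at 490 nm. EC₅₀ came from nonlinear dose–response fits.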

Plasmodium falciparum [2] = assay: Antiplasmodial activity against synchronous gametocyte early stage of Plasmodium falciparum 3D7 harboring luc7 incubated for 72 hrs by ONE-Glo luciferase assay; type: functional, organism-based; details: 3D7, 72 h
Procedure, shortened: (§2)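 Gametocytes of P. falciparum 3D7 luc7 induced by nutrient starvation, cultured in heparin medium to remove asexual stages, Percoll-purified as early (II–III) or late (IV–V) stage. 50,000 gametocytes/well exposed 72 h to a 19-point gradient, 0.038 nM–10 μM. ONE-Glo luciferase read after 5 min. EC50 by nonlinear curve fit; three experiments.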

Plasmodium falciparum [3] = assay: Antiplasmodial activity against late trophozoite synchronized chloroquine-resistant Plasmodium falciparum Dd2 reduction in microbial growth at 5 times of EC50 after 12 hrs by Giemsa staining-based microscopic analysis; type: functional, organism-based
Procedure, shortened: (§3)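 Dd2 cultures tightly synchronized by magnetic separation and sorbitol were dosed at 5 × EC50 at 6, 18, 30 or 42 h post-invasion. Controls: DHA 50 nM, atovaquone 6.6 nM, DMSO 0.1%. Sampled every 12 h for Giemsa thin smears and for flow cytometry: glutaraldehyde/paraformaldehyde fixation, Triton permeabilization, RNAse, 500 nM YOYO-1, 500,000 events/sample. Three independent biological replicates.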

[4] = Selectivity index, ratio of EC50 for cytotoxicity against human HepG2 cells to antiplasmodial activity against chloroquine-resistant Plasmodium falciparum Dd2; type: toxicity, cell-based; details: read-out: Ratio EC50
Plasmodium falciparum [5] = assay: Antiplasmodial activity against chloroquine-resistant Plasmodium falciparum Dd2 infected in human erythrocytes assessed as reduction in microbial growth after 72 hrs by SYBR green I staining based fluorescence assay; type: functional, organism-based; details: Dd2, Erythrocyte
Procedure, shortened: (§4)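 SYBR Green I assay: twofold serial dilutions on P. falciparum cultures at 1% parasitemia, 1% hematocrit, 37 °C, 5% CO₂, 72 h, max 0.1% DMSO. DMSO and CQ as growth and inhibition controls. Plates frozen at −80 °C, thawed, lysed in Tris/saponin/EDTA/Triton buffer with 0.01% SYBR Green I, 1 h dark at room temperature. Fluorescence read at 485 ex/530 em. EC50 by nonlinear dose–response fit.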

[6] = Intrinsic clearance in mouse liver microsomes assessed as parent compound at 1 uM after 60 mins in presence of NADPH by LC-MS analysis; type: ADME, Microsome
Procedure, shortened: (§5)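 Mouse liver microsomes (0.5 mg/mL final protein) in 0.1 M phosphate, pH 7.4, with compound at 1 μM, 37 °C with shaking. Aliquots were quenched in cold acetonitrile and centrifuged; LC–MS gave parent peak area at 60 min relative to 0 min.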

Plasmodium falciparum [7] = assay: Antiplasmodial activity against chloroquine-sensitive Plasmodium falciparum 3D7 infected in human erythrocytes assessed as reduction in microbial growth after 72 hrs by SYBR green I staining based fluorescence assay; type: functional, organism-based; details: for EC50: 3D7, Erythrocyte; for Activity: Erythrocyte; procedure, shortened: as §4
[8] = Half life in mouse liver microsomes at 1 uM after 60 mins in presence of NADPH by LC-MS analysis; type: ADME, Microsome; details: 1 h; procedure, shortened: as §5
Plasmodium berghei [9] = assay: Antiplasmodial activity against Plasmodium berghei ANKA expressing luciferase infected in Swiss Webster mouse at 25 mg/kg, po for 5 days using monophosphate salt form of compound by luminescence based assay; type: functional, organism-based; details: time 5.0 day
Procedure, shortened: (§6)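 Female Swiss Webster mice got 10³ RBC infected with luciferase-expressing P. berghei ANKA. From 48 h post-infection, groups of five were gavaged once daily for 5 days in 2% methylcellulose/0.5% Tween 80, against a vehicle control. On day 7, mice received 150 mg/kg D-luciferin in PBS, and bioluminescence was imaged by IVIS as a measure of parasite load.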

Plasmodium falciparum [10] = assay: Antiplasmodial activity against late trophozoite synchronized chloroquine-resistant Plasmodium falciparum Dd2 reduction in microbial growth at 5 times of EC50 after 12 hrs by YOYO-1 staining-based flow cytometric analysis; type: functional, organism-based; procedure, shortened: as §3
Plasmodium falciparum [11] = assay: Antiplasmodial activity against synchronous gametocyte late stage of Plasmodium falciparum 3D7 harboring luc7 incubated for 72 hrs by ONE-Glo luciferase assay; type: functional, organism-based; details: 3D7, 72 h; procedure, shortened: as §2
[12] = Stability of compound in mouse liver microsomes assessed as parent compound remaining at 1 uM after 60 mins in presence of NADPH by LC-MS analysis; type: ADME, Microsome; details: 1 h; procedure, shortened: as §5
Hemozoin [13] = assay: Inhibition of beta-hematin formation after 16 hrs by inverted microscopic analysis; details: dose microM 12.5-200, time 16.0 hrs
Procedure, shortened: (§7)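 Hemin (2 mM stock in 0.1 M NaOH; 100 μM final), propionate buffer pH 5.2 and sonicated phosphatidylcholine were incubated with a compound concentration series for 16 h at 37 °C with gentle shaking. Crystals were imaged by inverted microscope before quenching with 7.5% SDS in bicarbonate, pH 9.1. Free hemin was measured at 405 nm against a 0–16 μM calibration. Three independent experiments.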

[14] = Resistant index, ratio of EC50 for antiplasmodial activity against chloroquine-resistant Plasmodium falciparum Dd2 to antiplasmodial activity against chloroquine-sensitive Plasmodium falciparum 3D7; type: functional
Plasmodium falciparum [15] = assay: Parasiticidal activity against chloroquine-resistant Plasmodium falciparum Dd2 infected in RBC assessed as reduction in parasitemia at 5 times of EC50 incubated for 6 to 48 hrs followed by compound washout and then incubated for 96 hrs by Giemsa staining based microscopic analysis; type: functional, organism-based; details: time hrs 6-48
Procedure, shortened: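 Controls: 0.15% DMSO, DHA 50 nM, atovaquone 6.6 nM. Drug removed by three RPMI washes, then parasitemia followed daily for 96 h by Giemsa thin smears. Three independent biological replicates.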

Plasmodium berghei [16] = assay: Antiplasmodial activity against Plasmodium berghei ANKA expressing luciferase infected in Swiss Webster mouse at 100 mg/kg, po for 5 days using monophosphate salt form of compound by luminescence based assay; type: functional, organism-based; details: time 5.0 day; procedure, shortened: as §6
[17] = Drug level in mouse liver microsomes treated with 6-chloro-N-(4-morpholinobutyl)-2-(2-(pyridin-4-yl)vinyl)quinolin-4-amine measured up to 60 mins by LC-MS analysis; type: ADME, Microsome; details: 1 h; procedure, shortened: as §1
Hemozoin [18] = assay: Inhibition of beta-hematin formation at 12.5 to 200 uM after 16 hrs by inverted microscopic analysis; details: dose microM 12.5-200, time 16.0 hrs; procedure, shortened: as §7
[19] = Drug level in mouse liver microsomes treated with N1,N1-diethyl-N4-(6-methoxy-2-(4-nitrostyryl)quinolin-4-yl)pentane-1,4-diamine measured up to 60 mins by LC-MS analysis; type: ADME, Microsome; details: 1 h; procedure, shortened: as §1

Row | Compound | EC50 (HepG2) | selectivity ratio [4] | EC50 (Plasmodium falciparum [5]) | EC50 (Plasmodium falciparum [7]) | Ratio EC50 [14] | other results
1 | NCCNc1cc(/C=C/c2ccc(F)cc2)nc2ccc(Cl)cc12 |  |  |  |  |  | Drug uptake [1]: Active
2 | CN1CCN(CCNc2cc(/C=C/c3ccc(F)cc3)nc3ccc(Cl)cc23)CC1 | 3200 nM | 209 | 15.3 nM | 15.7 nM | 1 | EC50 (Plasmodium falciparum [2]): 910 nM; Activity (Plasmodium falciparum [3]): Active; CLH [6]: 23 µL/min/mg; t1/2 [8]: 1 h; Activity (Plasmodium berghei [9]): inactive; Activity (Plasmodium falciparum [10]): Active; EC50 (Plasmodium falciparum [11]): 2500 nM; Stabilty [12]: 50.2%; inhibition (Hemozoin [13]): Dose-dependent effect; Activity (Plasmodium falciparum [15]): Active; Activity (Plasmodium berghei [16]): Active
3 | FC(F)(F)c1ccc(/C=C/c2cc(NCCCCN3CCOCC3)c3cc(Cl)ccc3n2)cc1 | 10200 nM | 332 | 30.7 nM | 73.8 nM | 0.4 | CLH [6]: 21.4 µL/min/mg; t1/2 [8]: 1.08 h; Stabilty [12]: 52.7%
4 | OCCNCCCCNc1cc(/C=C/c2ccncc2)nc2ccc(Cl)cc12 |  |  |  |  |  | Drug uptake [17]: Active
5 | CN(C)c1ccc2nc3ccc(N(C)C)cc3[s+]c2c1 [METHYLENE BLUE ANHYDROUS] |  |  |  |  |  | EC50 (Plasmodium falciparum [2]): 74.7 nM; EC50 (Plasmodium falciparum [11]): 107 nM
6 | COc1ccc2nc(/C=C/c3cc(NCCN(C)C)c4cc(Cl)ccc4n3)ccc2c1 |  |  | 281 nM |  | > 1.3 | 
7 | Clc1ccc2nc(/C=C/c3ccncc3)cc(NCCCCN3CCOCC3)c2c1 | 5670 nM | 561 | 9.9 nM | 20.8 nM | 0.5 | CLH [6]: 96.2 µL/min/mg; t1/2 [8]: 0.24 h; Stabilty [12]: 5.6%
8 | COc1ccc2nc(/C=C/c3cc(OC)c(OC)c(OC)c3)cc(NCCN(C)C)c2c1 |  |  | 74.2 nM |  | > 1.3 | Activity (Plasmodium falciparum [7]): Active
9 | COc1ccc2nc(/C=C/c3ccccc3)cc(NCCN(C)C)c2c1 |  |  | 41.2 nM |  | > 1.3 | Activity (Plasmodium falciparum [7]): Active
10 | CCN(CC)CCCC(C)Nc1ccnc2cc(Cl)ccc12 (stereo not drawn) [CHLOROQUINE] | 10400 nM |  | 174 nM | 17.8 nM |  | inhibition (Hemozoin [18]): Active
11 | CN(C)CCNc1cc(/C=C/c2ccccc2F)nc2ccc(Cl)cc12 | 4830 nM | 186 | 26 nM | 55.9 nM | 0.5 | 
12 | Fc1ccc(/C=C/c2cc(NCCN3CCOCC3)c3cc(Cl)ccc3n2)cc1 | 17200 nM | 711 | 24.2 nM | 41.8 nM | 0.6 | 
13 | CN(C)CCNc1cc(/C=C/c2cccc3ccccc23)nc2ccc(Cl)cc12 |  |  | 373 nM |  | > 1.3 | 
14 | CCNCCCC(C)Nc1cc(/C=C/c2ccc([N+](=O)[O-])cc2)nc2ccc(OC)cc12 (stereo not drawn) |  |  |  |  |  | Drug uptake [19]: Active
15 | CN(C)CCNc1cc(/C=C/c2cncnc2)nc2ccc(Cl)cc12 |  |  | 155 nM |  | > 1.3 | 
